# Laboratory results from ChEMBL document CHEMBL1255440, “An antimicrobial peptide that targets DNA repair intermediates in vitro inhibits Salmonella growth within murine macrophages” (Antimicrob Agents Chemother, 2010).
# Columns and labels:
# [1] = tested on: J774.A1; experiment: Drug uptake in mouse J774A1 cells at 0.5 uM after 5 mins by confocal laser microscopy; assay type: ADME, cell-based; conditions: j774.a1, 5 min
# Procedure, shortened: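 Cells were seeded at 200,000 per chamber-slide well and left to adhere overnight at 37°C. They were then exposed in DMEM to peptide carrying an N-terminal rhodamine label, at 37°C or, where stated, 4°C. Cells were washed three times in PBS, fixed in 4% paraformaldehyde for 30 min, and mounted in antifade. Optical slices near the cell centre were imaged by confocal laser microscopy.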
# [2] = tested on: J774.A1; experiment: Drug uptake in mouse J774A.1 cells assessed as dimer to monomer peptide ratio at 100 uM after 24 hrs at 4 degC by HPLC analysis; conditions: J774A.1, 24 h
# [3] = Drug uptake in mouse peritoneal macrophages assessed as total peptide concentration at 100 uM after 24 hrs at 37 degC by HPLC analysis; assay type: ADME, cell-based; conditions: peritoneal macrophage cell
# Procedure, shortened: (§1)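 Macrophages were elicited in 8–12-week-old female BALB/c mice with 4% thioglycolate i.p. and harvested by lavage 4 days later. Cells were seeded at 300,000 per well for 24 h, then given unlabeled peptide in DMEM for 24 h at 37°C. Lysates were run on reverse-phase HPLC at A280. Monomer (17.5 min) and dimer (17.75 min) peak areas were compared with a standard curve. Concentration assumed 1 pl per cell; values are means of three determinations.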
# [4] = tested on: J774.A1; experiment: Drug uptake in mouse J774A1 cells assessed as total peptide concentration at 150 uM after 5 hrs at 4 degC by HPLC analysis; assay type: ADME, cell-based; conditions: j774.a1, 5 h
# Procedure, shortened: (§2)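 J774A.1 cells were seeded at 300,000 per well and allowed to adhere for 24 h at 37°C in 5% CO2. Medium was replaced with DMEM containing unlabeled peptide, and cells were held at 37°C or 4°C. After three washes in ice-cold PBS, cells were lysed in NP-40 buffer and debris spun out. Reverse-phase HPLC was read at 280 nm. Peaks at 17.5 and 17.75 min were integrated against a standard curve. Intracellular mM was calculated from 300,000 cells at 1 pl each, using monomer mass.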
# [5] = tested on: Salmonella typhimurium; experiment: Antibacterial activity against 10 MOI Salmonella enterica subsp. enterica serovar Typhimurium G785 transfected with SOS-inducible beta-galactosidase reporter infected in mouse J774A1 cells assessed as SOS induction at 50 uM after 4 hrs postinfection; assay type: functional, J774.A1
# Procedure, shortened: (§3)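 J774A.1 cells infected at MOI 10 with sulA promoter-lacZ reporter strain G785 using the gentamicin-protection protocol, treated with peptide (DMSO vehicle controls) plus 15 μg/ml gentamicin for 4 or 24 h. Released bacteria were plated for colony counts in parallel, and were incubated with 33 μM C12FDG (with 0.2 mM EDTA) in LB for 2 h at 37°C. Flow cytometry gave % fluorescein-positive among LPS-antibody-positive particles; Wilcoxon exact test.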
# [6] = tested on: J774.A1; experiment: Drug uptake in mouse J774A1 cells assessed as total peptide concentration at 150 uM after 5 hrs at 37 degC by HPLC analysis; assay type: ADME, cell-based; conditions: j774.a1, 5 h; procedure, shortened: as §2
# [7] = Cytotoxicity against mouse peritoneal macrophages assessed as dead cells at 100 uM by propidium iodide assay; assay type: cell-based; conditions: peritoneal macrophage cell
# Procedure, shortened: (§4)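 Cells seeded at 300,000/well and allowed to adhere, then given fresh DMEM with or without peptide for 24 h. Cells trypsinized, stained with a mammalian Live/Dead viability/cytotoxicity kit and analyzed by flow cytometry. Wilcoxon exact test.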
# [8] = tested on: Salmonella typhimurium; experiment: Antibacterial activity against 1 MOI Salmonella enterica subsp. enterica serovar Typhimurium infected in mouse J774A1 cells assessed as reduction in bacterial growth after 24 hrs; assay type: functional, organism-based; conditions: J774.A1
# Procedure, shortened: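 J774A.1 cells or thioglycolate-elicited BALB/c peritoneal macrophages seeded at 200,000/well, overnight 37°C 5% CO2; infected with GFP strain SDT1416, 1 h invasion, washed, 1 h in DMEM with 15 μg/ml gentamicin. Then fresh DMEM plus 15 μg/ml gentamicin with or without peptide (DMSO vehicle) for 24 h at 37°C; macrophages lysed with 1% Triton X-100, plated on LB agar for CFU.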
# [9] = tested on: J774.A1; experiment: Drug uptake in mouse J774A1 cells assessed as dimer to monomer peptide ratio at 100 uM after 5 hrs at 37 degC by HPLC analysis; assay type: ADME, cell-based; conditions: j774.a1, 5 h
# Procedure, shortened: (§5)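 J774A.1 cells were incubated with unlabeled peptide for 5 or 24 h at 37°C or 4°C, washed in ice-cold PBS and lysed with NP-40 buffer. Lysates were run on reverse-phase HPLC with an acetonitrile/0.1% TFA gradient and A280 fractions. Monomer (~17.5 min) and dimer (~17.75 min) peak areas were compared against a standard curve. Intracellular mM was calculated using 300,000 cells and 1 pl/cell, with concentration expressed as monomer mass.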
# [10] = tested on: J774.A1; experiment: Drug uptake in mouse J774A.1 cells assessed as total peptide concentration at 50 uM after 24 hrs at 4 degC by HPLC analysis; conditions: J774A.1, 24 h
# [11] = Drug uptake in mouse peritoneal macrophages assessed as dimer to monomer peptide ratio at 50 uM after 24 hrs at 37 degC by HPLC analysis; assay type: ADME, cell-based; conditions: peritoneal macrophage cell; procedure, shortened: as §1
# [12] = tested on: J774.A1; experiment: Drug uptake in mouse J774A1 cells assessed as dimer to monomer peptide ratio at 50 uM after 5 hrs at 37 degC by HPLC analysis; assay type: ADME, cell-based; conditions: j774.a1, 5 h; procedure, shortened: as §5
# [13] = Cytotoxicity against mouse peritoneal macrophages assessed as live cells at 100 uM by calcein AM assay; assay type: cell-based, Peritoneal macrophage cell; conditions: read-out: Activity; procedure, shortened: as §4
# [14] = tested on: Salmonella typhimurium; experiment: Antibacterial activity against 1 MOI Salmonella enterica subsp. enterica serovar Typhimurium infected in mouse J774A1 cells assessed as fold reduction in bacterial growth at 100 uM after 12 hrs; assay type: functional, J774.A1
# [15] = tested on: Salmonella typhimurium; experiment: Antibacterial activity against 10 MOI Salmonella enterica subsp. enterica serovar Typhimurium G785 transfected with SOS-inducible beta-galactosidase reporter infected in mouse J774A1 cells assessed as bacterial number at 50 uM after 24 hrs postinfection; assay type: functional, J774.A1; procedure, shortened: as §3
# [16] = tested on: J774.A1; experiment: Drug uptake in mouse J774A1 cells assessed as dimer to monomer peptide ratio at 150 uM after 5 hrs at 37 degC by HPLC analysis; assay type: ADME, cell-based; conditions: j774.a1, 5 h; procedure, shortened: as §5
# [17] = tested on: J774.A1; experiment: Drug uptake in mouse J774A1 cells assessed as dimer to monomer peptide ratio at 50 uM after 24 hrs at 37 degC by HPLC analysis; assay type: ADME, cell-based; conditions: j774.a1, 24 h; procedure, shortened: as §5
# [18] = tested on: J774.A1; experiment: Drug uptake in mouse J774A1 cells assessed as total peptide concentration at 100 uM after 24 hrs at 37 degC by HPLC analysis; assay type: ADME, cell-based; conditions: j774.a1, 24 h; procedure, shortened: as §5
# [19] = tested on: Salmonella typhimurium; experiment: Antibacterial activity against 10 MOI Salmonella enterica subsp. enterica serovar Typhimurium G785 transfected with SOS-inducible beta-galactosidase reporter infected in mouse J774A1 cells assessed as bacterial number at 100 uM after 4 hrs postinfection; assay type: functional, J774.A1; procedure, shortened: as §3
# [20] = tested on: J774.A1; experiment: Drug uptake in mouse J774A.1 cells assessed as total peptide concentration at 100 uM after 24 hrs at 4 degC by HPLC analysis; conditions: J774A.1, 24 h
# [21] = tested on: Salmonella typhimurium; experiment: Antibacterial activity against Salmonella enterica subsp. enterica serovar Typhimurium SDT1416; assay type: functional
# Procedure, shortened: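 MIC by NCCLS broth microdilution against GFP-expressing strain SDT1416.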
# [22] = tested on: Salmonella typhimurium; experiment: Antibacterial activity against 10 MOI Salmonella enterica subsp. enterica serovar Typhimurium G785 transfected with SOS-inducible beta-galactosidase reporter infected in mouse J774A1 cells assessed as SOS induction at 50 uM after 24 hrs postinfection; assay type: functional, J774.A1; procedure, shortened: as §3
smiles,measurement,setting,value
N=C(N)NCCC[C@@H](NC(=O)[C@@H](CS)NC(=O)[C@@H](Cc1ccc(O)cc1)NC(=O)[C@@H](Cc1c[nH]c2ccccc12)NC(=O)[C@@H](CCCNC(=N)N)NC(=O)[C@H](N)Cc1c[nH]c2ccccc12)C(=O)O,Drug uptake,[1],Active
same,Ratio,[2],11.5
same,Drug uptake,[3],7.4 mM
same,Drug uptake,[4],15.8 mM
same,Activity,[5],0.3%
same,Drug uptake,[6],28.9 mM
same,Activity,[7],3.1%
same,Activity,[8],Dose-dependent effect
same,Ratio,[9],2.6
same,Drug uptake,[10],10.1 mM
same,Ratio,[11],0.9
same,Ratio,[12],2.1
same,viability at 100 µM,[13],94.4%
same,fold change (FC),[14],< 50
same,Activity,[15],45.2%
same,Ratio,[16],11
same,Ratio,[17],1.7
same,Drug uptake,[18],16.9 mM
same,Activity,[19],19%
same,Drug uptake,[20],32.9 mM
same,MIC,[21],64 µM
same,Activity,[22],0.4%
